Data from ChEMBL document CHEMBL3351368, “Biphenyl-4-carboxylic acid [2-(1H-indol-3-yl)-ethyl]-methylamide (CA224), a nonplanar analogue of fascaplysin, inhibits Cdk4 and tubulin polymerization: evaluation of in vitro and in vivo anticancer activity” (J Med Chem, 2014).
≈ marks a conversion by molar mass, not a printed value. Calls of active or inactive are those of the source.

Tests used:
[1] = target: Insulin-like growth factor 1 receptor (Homo sapiens) (UniProt P08069); assay: Inhibition of human IGF-1R assessed as enzyme activity at 10 uM
MiaPaCa [2] = assay: Effect on p21 level in p53His273 mutant, pRb+ human MiaPaCa cells at IC50 concentration after 48 hrs by Western blot analysis; format: functional
[3] = Efflux ratio of permeability across basolateral to apical side over apical to basolateral side in human Caco2 cells; format: ADME, cell-based; details: Caco-2
[4] = Volume of distribution in BALB/c mouse at 1 mg/kg, iv; format: ADME, organism-based; design: dose 1 mg/kg, route intravenous; details: in vivo
Procedure, shortened: (§1)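 BALB/c mice given a single dose of 1.0 mg/kg IV or 10 mg/kg orally; plasma concentration followed over time and pharmacokinetic parameters derived from the time-concentration profile.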

LS174T = assay: Induction of p21 level in p53+, pRb+ human LS 174T cells at IC50 concentration after 24 hrs by Western blot analysis
NCI-H1299 [5] = assay: Induction of apoptosis in p53 null, pRb+ human NCI-H1299 cells assessed as fragmented nuclei/distrupted cell membrane after 24 hrs by DAPI staining-based flow cytometry
A549 [6] = assay: Reduction cyclin B1 level in p53+, pRb+ human A549 cells at IC50 concentration after 24 hrs by Western blot analysis
Tubulin (Homo sapiens) [7] = target: T1, Tubulin (Homo sapiens) (UniProt P68371+Q9H4B7+P0DPH7+P68366+Q13509+Q71U36+P04350+Q3ZCM7+P07437+P68363+Q9BQE3+Q6PEY2+Q13885+Q9BVA1+Q9BUF5); assay: Inhibition of tubulin (unknown origin) polymerization assessed as decrease in Vmax measured by spectrophotometry; format: protein-complex assay
Procedure, shortened: (§2)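 Purified tubulin polymerisation followed as absorbance increase over about 4000 s. Vmax (mOD/min) is taken as the read-out, with final polymer mass also noted. Compound is tested at 2.5, 5, 10 and 25 µM alongside untreated control, paclitaxel 10 µM (enhancer) and nocodazole 10 µM (inhibitor). Curves are the average of three independent experiments.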

Tubulin (Homo sapiens) [8] = target: T1, Tubulin (Homo sapiens); assay: Inhibition of tubulin (unknown origin) polymerization assessed as decrease in Vmax measured at 25 uM by spectrophotometry; format: protein-complex assay; procedure, shortened: as §2
[9] = Cmax in BALB/c mouse at 1 mg/kg, iv; format: ADME, organism-based; design: dose 1 mg/kg, route intravenous; details: in vivo; procedure, shortened: as §1
[10] = Cell cycle arrest in mouse BNL-CL2 cells assessed as accumulation of cells at G2/M phase at IC50 concentration after 48 hrs by flow cytometry (reference value: 23%); format: functional
Procedure, shortened: (§3)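 Normal (BNL CL2) and SV40 large T-antigen transformed (BNL SV A.8) mouse embryonic hepatic cells were treated at IC50 or IC70 concentration for 48 h. Analysis was by FACS, with apoptosis taken as % cells in the sub-G1 peak. Untreated cells served as control.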

Tubulin (Homo sapiens) [11] = target: T1, Tubulin (Homo sapiens); assay: Inhibition of tubulin (unknown origin) polymerization assessed as decrease in Vmax measured at 2.5 uM by spectrophotometry; format: protein-complex assay; procedure, shortened: as §2
[12] = target: Dual specificity mitogen-activated protein kinase kinase 1 (Homo sapiens) (UniProt Q02750); assay: Inhibition of human MEK1 assessed as enzyme activity at 10 uM
[13] = Growth inhibition of p53His273 mut, pRb+ human MiaPaCa cells after 48 hrs by MTT assay; format: functional; details: MIA PaCa-2, 48 h
Procedure, shortened: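 MTT cell proliferation assay. IC50 (µM) was defined as the concentration giving 50% inhibition of cell growth.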

[14] = target: Mitogen-activated protein kinase 1 (Homo sapiens) (UniProt P28482); assay: Inhibition of human MAPK1 assessed as enzyme activity at 10 uM
CYP2C19 = CYP2C19 (Homo sapiens, UniProt P33261); assay: Inhibition of human recombinant CYP2C19 at 10 uM; format: ADME
[15] = Maximum tolerated dose in ip dosed Swiss mouse assessed as body weight change treated for 5 days; format: ADME, organism-based; details: in vivo
Procedure, shortened: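 Swiss albino mice, 6 per group, are dosed intraperitoneally once daily for five days (Q1D x 5) at several doses. The formulation contains Tween 20. Body weight is tracked over a two-week study, and MTD is set as the dose giving >10% weight loss; a drop of >20% is rated highly significant.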

[16] = Solubility in simulated intestinal fluid; format: ADME
MiaPaCa [17] = assay: Effect on p53 level in p53His273 mutant, pRb+ human MiaPaCa cells at IC50 concentration after 48 hrs by Western blot analysis; format: functional
NCI-H1299 [18] = assay: Cell cycle arrest in human NCI-H1299 cells assessed as accumulation of cells at S phase at IC50 concentration after 24 hrs by flow cytometry (reference value: 21%); format: functional
MiaPaCa [19] = assay: Effect on p27 level in p53His273 mutant, pRb+ human MiaPaCa cells at IC50 concentration after 48 hrs by Western blot analysis; format: functional
A549 [20] = assay: Increase in p27 level in p53+, pRb+ human A549 cells at IC50 concentration after 24 hrs by Western blot analysis
NCI-H358 [21] = assay: Cell cycle arrest in human NCI-H358 cells assessed as accumulation of cells at G2/M phase at IC50 concentration after 12 hrs by flow cytometry in presence of nocodazole for 18 hrs (reference value: 42%); format: functional
NCI-H358 [22] = assay: Cell cycle arrest in human NCI-H358 cells assessed as accumulation of cells at G2/M phase at IC50 concentration after 18 hrs by flow cytometry in presence of […] uM hydroxyurea for 18 hrs (reference value: 33%); format: functional
MiaPaCa [23] = assay: Induction in Cdk1 level in p53His273 mutant, pRb+ human MiaPaCa cells at IC50 concentration after 48 hrs by Western blot analysis; format: functional
[24] = Cell cycle arrest in SV-40 large T-antigen transformed human WI38 cells assessed as accumulation of cells at subG1 phase by flow cytometry; format: functional, cell-based; details: WI-38
[25] = AUC (0 to t) in BALB/c mouse at 10 mg/kg, po; format: ADME, organism-based; design: dose 10 mg/kg, route oral; details: plasma; procedure, shortened: as §1
[26] = target: Protein kinase C alpha type (Homo sapiens) (UniProt P17252); assay: Inhibition of human PKCalpha assessed as enzyme activity at 10 uM
[27] = target: Glycogen synthase kinase-3 beta (Homo sapiens) (UniProt P49841); assay: Inhibition of human GSK3beta assessed as enzyme activity at 10 uM
NCI-H358 [28] = assay: Induction of apoptosis in p53 null, […] human NCI-H358 cells assessed as fragmented nuclei/distrupted cell membrane at 1 to 10 uM by DAPI staining-based flow cytometry; details: TDE = time-dependent effect
[29] = target: Platelet-derived growth factor receptor (Homo sapiens) (UniProt P09619+P16234); assay: Inhibition of human PDGFR assessed as enzyme activity at 10 uM; format: protein-complex assay
BNL-CL2 = assay: Cell cycle arrest in mouse BNL-CL2 cells assessed as accumulation of cells at G2/M phase at IC70 concentration after 48 hrs by flow cytometry; format: functional, cell-based; procedure, shortened: as §3

Dual specificity mitogen-activated protein kinase kinase 1 (Homo sapiens), sequence (Q02750 whole entry): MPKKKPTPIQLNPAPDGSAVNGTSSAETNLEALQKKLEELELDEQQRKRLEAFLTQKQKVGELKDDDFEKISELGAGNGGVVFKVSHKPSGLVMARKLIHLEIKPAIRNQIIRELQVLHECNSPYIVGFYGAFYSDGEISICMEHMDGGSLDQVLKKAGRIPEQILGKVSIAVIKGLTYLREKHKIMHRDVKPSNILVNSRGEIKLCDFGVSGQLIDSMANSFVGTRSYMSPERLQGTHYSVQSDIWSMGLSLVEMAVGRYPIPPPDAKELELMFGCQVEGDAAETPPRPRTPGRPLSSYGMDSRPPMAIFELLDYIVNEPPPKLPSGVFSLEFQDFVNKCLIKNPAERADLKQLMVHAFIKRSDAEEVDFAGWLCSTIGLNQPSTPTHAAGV
CYP2C19, sequence (P33261 whole entry): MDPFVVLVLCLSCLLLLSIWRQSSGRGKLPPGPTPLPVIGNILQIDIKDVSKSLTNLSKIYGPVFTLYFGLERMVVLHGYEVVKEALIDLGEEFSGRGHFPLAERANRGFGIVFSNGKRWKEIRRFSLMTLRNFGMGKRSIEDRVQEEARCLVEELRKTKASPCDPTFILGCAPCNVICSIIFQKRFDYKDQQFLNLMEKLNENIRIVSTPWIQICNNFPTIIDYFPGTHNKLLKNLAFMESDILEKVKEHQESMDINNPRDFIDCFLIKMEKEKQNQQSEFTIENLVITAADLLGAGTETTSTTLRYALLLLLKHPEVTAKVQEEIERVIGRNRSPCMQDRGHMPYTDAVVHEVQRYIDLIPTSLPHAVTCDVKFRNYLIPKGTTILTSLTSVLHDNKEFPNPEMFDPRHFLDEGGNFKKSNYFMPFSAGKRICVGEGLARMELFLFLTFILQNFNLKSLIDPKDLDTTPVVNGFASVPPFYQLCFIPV
Mitogen-activated protein kinase 1 (Homo sapiens), sequence (P28482 whole entry, looked up): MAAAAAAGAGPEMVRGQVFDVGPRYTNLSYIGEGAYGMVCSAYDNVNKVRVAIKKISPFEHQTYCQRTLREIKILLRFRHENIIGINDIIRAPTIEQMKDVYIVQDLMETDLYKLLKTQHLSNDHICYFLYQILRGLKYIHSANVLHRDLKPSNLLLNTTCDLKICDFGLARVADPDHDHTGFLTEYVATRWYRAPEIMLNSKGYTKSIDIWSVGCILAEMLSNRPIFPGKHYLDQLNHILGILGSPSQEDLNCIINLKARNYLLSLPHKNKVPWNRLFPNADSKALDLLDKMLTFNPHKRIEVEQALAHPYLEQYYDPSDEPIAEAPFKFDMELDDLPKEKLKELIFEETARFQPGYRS
Glycogen synthase kinase-3 beta (Homo sapiens), sequence (P49841 whole entry, looked up, the tested form may be a part): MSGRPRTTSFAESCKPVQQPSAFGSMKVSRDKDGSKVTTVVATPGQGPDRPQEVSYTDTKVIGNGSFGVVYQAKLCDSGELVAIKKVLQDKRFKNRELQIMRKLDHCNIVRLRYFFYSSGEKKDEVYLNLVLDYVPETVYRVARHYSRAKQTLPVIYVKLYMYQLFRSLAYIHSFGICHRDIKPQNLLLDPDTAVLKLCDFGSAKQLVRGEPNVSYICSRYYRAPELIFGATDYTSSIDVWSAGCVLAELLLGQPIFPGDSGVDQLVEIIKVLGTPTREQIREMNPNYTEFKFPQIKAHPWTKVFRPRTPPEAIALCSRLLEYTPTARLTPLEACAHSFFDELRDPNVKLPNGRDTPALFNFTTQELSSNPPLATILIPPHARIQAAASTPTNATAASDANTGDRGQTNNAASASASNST
Insulin-like growth factor 1 receptor (Homo sapiens), sequence (P08069 31-736 limits assumed): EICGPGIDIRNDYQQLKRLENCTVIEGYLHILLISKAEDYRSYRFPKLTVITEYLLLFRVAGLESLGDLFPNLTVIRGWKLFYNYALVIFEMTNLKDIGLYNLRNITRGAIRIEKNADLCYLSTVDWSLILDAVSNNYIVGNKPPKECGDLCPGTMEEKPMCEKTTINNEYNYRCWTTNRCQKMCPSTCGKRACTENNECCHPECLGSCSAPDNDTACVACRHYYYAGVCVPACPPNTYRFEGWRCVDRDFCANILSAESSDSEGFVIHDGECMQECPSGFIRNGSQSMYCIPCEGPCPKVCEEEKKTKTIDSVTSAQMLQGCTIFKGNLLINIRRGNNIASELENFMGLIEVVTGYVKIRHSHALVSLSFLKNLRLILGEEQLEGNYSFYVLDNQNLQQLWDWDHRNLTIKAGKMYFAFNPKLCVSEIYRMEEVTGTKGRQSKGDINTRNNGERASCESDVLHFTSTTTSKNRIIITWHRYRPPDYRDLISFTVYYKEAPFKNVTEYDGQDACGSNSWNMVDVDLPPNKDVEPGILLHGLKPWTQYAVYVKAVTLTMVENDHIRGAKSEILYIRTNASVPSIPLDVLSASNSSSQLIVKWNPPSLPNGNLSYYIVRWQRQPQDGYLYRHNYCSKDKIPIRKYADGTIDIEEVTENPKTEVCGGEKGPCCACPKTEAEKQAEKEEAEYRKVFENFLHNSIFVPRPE
Insulin-like growth factor 1 receptor (Homo sapiens), sequence (P08069 741-1367 limits assumed): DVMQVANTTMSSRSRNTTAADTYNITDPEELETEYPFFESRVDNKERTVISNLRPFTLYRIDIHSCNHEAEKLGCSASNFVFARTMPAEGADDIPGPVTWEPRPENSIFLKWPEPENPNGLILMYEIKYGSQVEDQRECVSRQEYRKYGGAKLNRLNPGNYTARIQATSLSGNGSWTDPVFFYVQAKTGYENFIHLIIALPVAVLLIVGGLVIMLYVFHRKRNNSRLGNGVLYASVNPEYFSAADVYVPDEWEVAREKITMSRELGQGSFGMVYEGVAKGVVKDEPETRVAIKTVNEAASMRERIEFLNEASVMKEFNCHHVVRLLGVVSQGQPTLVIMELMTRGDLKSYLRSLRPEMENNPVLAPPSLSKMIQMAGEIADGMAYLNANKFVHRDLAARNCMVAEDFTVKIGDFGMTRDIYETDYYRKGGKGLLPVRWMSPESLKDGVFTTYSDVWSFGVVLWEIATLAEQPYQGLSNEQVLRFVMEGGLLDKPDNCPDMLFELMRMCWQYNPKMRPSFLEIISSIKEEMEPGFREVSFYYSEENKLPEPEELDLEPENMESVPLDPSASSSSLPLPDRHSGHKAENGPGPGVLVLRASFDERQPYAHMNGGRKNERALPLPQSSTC

Structure (SMILES): CN(CCc1c[nH]c2ccccc12)C(=O)c1ccc(-c2ccccc2)cc1
- inhibition [1]: inactive
- Activity (MiaPaCa [2]): inactive
- efflux ratio [3]: 1.1
- Vd [4]: 2.52 L/kg
- Activity (LS174T): Active
- Activity (NCI-H1299 [5]): Dose-dependent effect
- inhibition (A549 [6]): Active
- inhibition (Tubulin (Homo sapiens) [7]): Dose-dependent effect
- Activity (milli optical density/minute) (Tubulin (Homo sapiens) [8]): 0.4
- Cmax [9]: 371 ng/mL
- Activity [10]: 54%
- Activity (milli optical density/minute) (Tubulin (Homo sapiens) [11]): 6.2
- inhibition [12]: inactive
- IC50 [13]: 4 µM
- inhibition [14]: inactive
- inhibition at 10 µM (CYP2C19): 19%
- MTD at 120 h [15]: 1000 mg/kg
- solubility [16]: 5 µg/mL (≈ 14.1 µM)
- Activity (MiaPaCa [17]): inactive
- Activity (NCI-H1299 [18]): 10%
- Activity (MiaPaCa [19]): inactive
- Activity (A549 [20]): Active
- Activity (NCI-H358 [21]): 74%
- Activity (NCI-H358 [22]): 72%
- Activity (MiaPaCa [23]): Active
- Activity [24]: Active
- AUC(0-t) [25]: 172 ng·h/mL
- inhibition [26]: inactive
- inhibition [27]: inactive
- Activity (NCI-H358 [28]): tde
- inhibition [29]: inactive
- Activity (BNL-CL2): Active
